# Bioassay records from PubChem.
# ERa SRC1 pot: ER-alpha (human) coactivator binding potentiation; P03372; TR-FRET ERalpha-LBD/SRC-Cy5 coactivator binding, 2 h; 100 = basal binding, no effect; coactivator binding (% of control), % at 25.6 µM; 1.3% of 86,000 active; AID 639; in the data active means activity above about 200%;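 further: binding measured in presence of low estradiol as agonist stimulus; 0% = peptide alone without receptor and 100% = receptor with peptide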
# Target sequence (P03372 whole entry, looked up, the tested form may be a part): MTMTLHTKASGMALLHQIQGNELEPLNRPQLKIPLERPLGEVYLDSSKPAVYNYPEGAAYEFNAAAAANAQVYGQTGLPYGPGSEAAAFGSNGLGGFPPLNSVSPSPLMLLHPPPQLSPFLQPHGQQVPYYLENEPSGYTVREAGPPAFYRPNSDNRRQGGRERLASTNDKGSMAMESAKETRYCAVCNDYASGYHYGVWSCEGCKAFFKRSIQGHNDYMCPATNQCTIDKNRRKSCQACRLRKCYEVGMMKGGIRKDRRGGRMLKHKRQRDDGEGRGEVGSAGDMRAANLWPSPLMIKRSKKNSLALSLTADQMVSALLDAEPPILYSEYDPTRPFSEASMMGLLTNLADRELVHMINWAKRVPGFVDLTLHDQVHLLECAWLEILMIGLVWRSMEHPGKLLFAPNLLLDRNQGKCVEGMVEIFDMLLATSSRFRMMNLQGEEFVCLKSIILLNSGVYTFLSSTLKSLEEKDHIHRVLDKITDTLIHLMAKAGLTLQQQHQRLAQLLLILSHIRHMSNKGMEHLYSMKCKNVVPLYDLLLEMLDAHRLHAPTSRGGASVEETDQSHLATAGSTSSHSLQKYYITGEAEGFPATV
# ERb SRC1 inh: ER-beta (human) coactivator binding inhibition; 1.3% of 86,000 active; inhibition, % at 25.6 µM; TR-FRET ER-beta LBD / SRC1-Cy5 peptide binding; receptor agonist-loaded with 1 µM estradiol;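 active means compounds whose percent inhibition of the receptor-coactivator binding signal exceeds about 50% in the single-dose screen, limit read from the data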;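 further: 0% = receptor plus peptide wells without compound and 100% = peptide-only wells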
# HUVEC prolif 384: human endothelial cell proliferation inhibition; HUVEC proliferation, CellTiter-Glo luminescence, 72 h; stronger effect = lower value; viability, % at 10 µM (by protocol); 1.1% of 86,000 active; AID 648;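 active means viability at or below 30%; inactive means viability above 30%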;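 further: 100% = median luminescence of DMSO-only cell control wells on each plate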
# Fibroblast inh: blocks proliferation of human lung fibroblasts; LL 47 human lung fibroblast viability, ATP luminescence; stronger effect = lower value; viability, % at 10 µM; 1.1% of 85,000 active;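 active means viability at or below 50% in the single dose screen; inactive means viability above 50%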;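 further: compound exposure lasted 72 h before the ATP readout; 100% = median luminescence of untreated cell-only wells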
#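 Assay system: human lung fibroblast line LL 47, low passage. Input: 1,150 fibroblasts seeded per well. Times: overnight cell rest, 72 h compound treatment at 37 °C. Evaluation: % viability of median cell-only signal. Technique: luminescent ATP detection, CellTiter-Glo. Control set: cell-only wells, no compound.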
# H69AR inhibit: blocks growth of human H69AR lung tumor cells; viability, % at 10 µM; AID 598; 6% of 85,000 active; H69AR lung tumor viability, ATP luminescence, 72 h; stronger effect = lower value;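 active means viability at or below 40%; inactive means viability above 40%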;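 further: multidrug resistant small cell line overexpressing MRP-1 efflux transporter; 100% = mean luminescence of untreated control wells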
# ERa coact inh: blocks coactivator binding to human estrogen receptor alpha | TR-FRET ER-alpha LBD / SRC-1 peptide, estradiol-bound | 1.7% of 86,000 active | inhibition, % at 25.6 µM | P03372; in the data active means inhibition above about 50%;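 further: 0% = receptor plus peptide control and 100% = peptide only without receptor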
# * hit, by the source's call; . = not tested or not shown; [ ] = dose if it differs, or a comment. Only some compounds are listed: those with a hit (about 9.2% of all), similar ones and a draw of the others.
SMILES,ERa SRC1 pot,ERb SRC1 inh,HUVEC prolif 384,Fibroblast inh,H69AR inhibit,ERa coact inh
O=C(NCCN1C(=O)CSC1=O)c1ccccc1,87,-7,106,100,96,-4
Cc1oc(-c2ccc(Cl)cc2)nc1CN1CCC(C(=O)NCc2cccnc2)CC1,115,-3,103,103,94,1
CC1(C)CC(=O)C2=C(C1)Nc1ccccc1NC2c1ccc2c(c1)OCO2 (configuration not stated),132,-10,90,96,93,-5
Cc1cc(C(=O)CSc2nnc(-c3ccc(F)cc3)o2)c(C)n1CC1CCCO1 (configuration not stated),229*[fluorescence artefact?],15,102,97,85,41
COc1ccc(-c2n[nH]c(C)c2-c2ccc(Cl)cc2)c(O)c1OC,102,-7,60,90,35*,11
NC1=NC2(CCN(Cc3ccccc3)CC2)n2c(nc3ccccc32)N1,97,2,91,94,90,9
CCOc1ccccc1NC(=O)C1CC(=O)n2ncnc2N1 (configuration not stated),113,-3,92,100,100,8
CCOC(=O)Cc1c[nH]c2ccccc12,110,-6,80,84,90,2
CCCCN(CCCC)S(=O)(=O)c1ccc(NC(=O)Cc2cccs2)cc1,62,67*,77,90,64,67*[fluorescence artefact?]
COc1cc(S(=O)(=O)NCC2CCCO2)ccc1Br (configuration not stated),94,-9,99,104,96,-4
Cc1ccc(-n2nc3c([n+]2[O-])CCc2c-3no[n+]2[O-])cc1,79,0,97,94,38*,-1
CCC1(C)Cc2c(sc3c2c2ncnn2c2nnc(SCC(=O)NCc4ccco4)n32)CO1 (configuration not stated),97,15,78,96,37*,11
Cc1ccc2nc(NC(=O)COC(=O)c3ccc(Br)o3)sc2c1,82,32,99,94,75,15
CCOC(=O)c1ccc2ncc(C(=O)OCC)c(NCc3ccco3)c2c1,96,11,65,105,36*,-3
O=C(NCCN1CCOCC1)Nc1ccccc1,108,1,97,102,104,-3
O=C(OCC(=O)N1CCN(C(=O)c2ccco2)CC1)c1cc(-c2ccco2)nc2ccccc12,29,89*,94,99,60,92*[fluorescence artefact?]
COc1cccc(Cn2c(NCc3ccco3)nc3c2c(=O)n(C)c(=O)n3C)c1,93,0,84,93,86,-5
c1ccc(Cn2nnc3c(NCC4CCCO4)ncnc32)cc1 (configuration not stated),119,-6,101,92,.,-6
CCOC(=O)c1sc2nc(CC(=O)OC)nc(NCCN(CC)CC)c2c1C,109,11,74,91,76,-1
COc1cc(NC(=O)c2cccs2)c(C(=O)OCC(=O)NC(=O)NC(C)(C)C)cc1OC,101,75*,88,102,98,16
CCCNCC1COc2ccccc2O1 (configuration not stated),49,80*,93,101,107,84*[fluorescence artefact?]
CCN(CC)c1ccc(NC(=O)c2cccc(C)c2OC)c(C)c1,91,1,106,90,83,-9
Oc1c(CN2CCN(c3ccccn3)CC2)cc(Cl)c2cccnc12,74,22,60,34*,0.1*,3
Cc1cc(N2C(=O)CCC2=O)ccc1NC(=O)c1cccs1,98,14,105,102,93,12
COc1ccccc1Nc1nnc(SCC(=O)c2cc(C)n(CC3CCCO3)c2C)s1 (configuration not stated),104,-15,102,100,38*,-5
SMILES,ERa SRC1 pot,ERb SRC1 inh,HUVEC prolif 384,Fibroblast inh,H69AR inhibit,ERa coact inh
CCNc1nc(SCCOc2ccc(C)cc2)nc(N(C)C)n1,112,-12,97,85,31*,-4
COc1ccc(CC(=O)NCc2cccs2)cc1,112,-7,71,93,30*,-5
CC(=O)c1ccc(NC(=O)N[C@@H](CC(C)C)C(=O)O)cc1,116,2,102,99,99,1
CN(C)CCCNS(=O)(=O)c1ccc(N2CCC(c3ccc(Cl)cc3)=N2)cc1,72,12,3.2*,1.6*,0.5*,11
Brc1ccc(-c2nc(-c3ccccn3)no2)o1,115,3,81,88,77,1
Nc1c(Br)cc2oc(-c3ccccc3)nc2c1Br,119,9,83,81,22*,1
CCN(c1cccc(C)c1)c1nc2ccsc2c(=O)s1,166,-5,92,104,75,2
COc1cccc(-n2c(SCC(N)=O)nc3c([nH]c4ccccc43)c2=O)c1,633*[fluorescence artefact?],-6,72,66,23*,4
CCN(CC(=O)NC(C)C)Cc1nc2sc3c(c2c(=O)[nH]1)CCC3,103,0,87,93,37*,-3
Cn1nc(-c2ccc(Cl)cc2)c2cc(C(=O)NCC3CCCO3)sc21 (configuration not stated),84,-11,76,79,51,2
COc1ccccc1N=c1oc2c(OC)cccc2cc1C(=O)NCc1ccco1,109,10,61,86,15*,6
Nc1ccc2c(c1)N1CCN=C1S2,80,20,99,99,99,17
CC(=O)Nc1ccc(N2C(C(C)=O)=NN(c3ccccc3)C2c2cccs2)cc1 (configuration not stated),89,-16,104,102,80,-4
O=C(NCCN1CCOCC1)NC1(C(F)(F)F)Oc2ccccc2O1,617*[fluorescence artefact?],2,70,88,18*,1
Cc1cc(C)n(CCc2nc3c4ccccc4nc(SCc4ccc(C#N)cc4)n3n2)n1,95,33,77,113,86,59*[fluorescence artefact?]
O=C(CC12CC3CC(C1)CC(CC(=O)N1CCCC1)(C3)C2)N1CCCC1,96,27,94,106,100,-5
c1ccc(C2=Nn3c(nnc3-c3ccncc3)SC2)cc1,89,-3,77,106,81,-1
COC(=O)c1cnn2c(C(F)(F)F)cc(-c3ccc(F)cc3)nc12,97,-13,102,101,100,-11
CC(=O)Nc1ccc(OCC(O)CN2CCN(Cc3ccccc3)CC2)cc1 (configuration not stated),97,14,94,104,89,10
COCC(=O)Nc1nc2ccccc2s1,108,2,109,99,94,-10
O=S(=O)(c1ccc(Oc2ncnc3scc(-c4ccccc4)c23)cc1)N1CCOCC1,192,19,86,88,37*,22
COc1ccc(S(=O)(=O)N2CCSC2c2ccc(N)cc2)cc1 (configuration not stated),135,-11,80,89,90,-8
CC(C)(C)C1CCc2c(sc(NC(=O)c3cc(C4CC4)on3)c2C#N)C1 (configuration not stated),134,-2,79,90,72,-4
Cc1cc(C)nc(SC2=CS(=O)(=O)c3ccccc32)n1,106,6,94,58,5.8*,13
COc1ccc(-c2nn(C)c(=O)c3ccccc23)cc1NC(=O)COc1ccc(C)cc1,487*[fluorescence artefact?],16,76,90,59,11
